# The source made the active and inactive calls. No cut-off for these calls is given here.
# Columns and labels:
# [1] = system: Bromodomain-containing protein 2 (Homo sapiens), P25440 [UNDEFINED MUTATION]; conditions: U2OS, dose 500.0 nM
# [2] = target: Bromodomain-containing protein 3 (Homo sapiens) (UniProt Q15059); assay: Inhibition of BRD3 in human Flp-In-T-REx-293 cells assessed as increase in nucleolar protein partners (RNAPI, UBTF and TCOF1 ) at 500 nM incubated for 24 hrs by BioID assay; type: cell-based
# How it was run: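 Stable Flp-In T-REx HEK293 lines carrying BirA*-FLAG-tagged baits were grown in hygromycin to 80% confluence. Expression was induced with 1 μg/mL tetracycline and cells were given 50 μM biotin for 24 h. Lysis was in RIPA, with streptavidin capture for 3 h at 4°C and on-bead trypsin digestion, then LC-MS/MS. BirA*-FLAG-GFP or -NLS cells served as controls. Two biological replicates were run.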
# [3] = target: T1, Bromodomain and extra-terminal motif (BET) (Homo sapiens) (UniProt P25440+O60885+Q58F21+Q15059); conditions: Flp-In-T-REx-293, dose 500.0 nM, time 10-240 min
# BRD4/BRD9 (Homo sapiens) = BRD4/BRD9 (Homo sapiens) (UniProt O60885+Q9H8M2); conditions: HEK293, dose 5.0 nmol
# [4] = target: Bromodomain-containing protein 3 (Homo sapiens) (UniProt Q15059); assay: Inhibition of BRD3 in human U2OS cells assessed as displacement of BRD3 from rDNA IGS region toward the transcribed regions at 500 nM; type: cell-based
# [5] = target: T1, Bromodomain and extra-terminal motif (BET) (Homo sapiens); conditions: Flp-In-T-REx-293, dose 500.0 nM, time 10-240 min; remark: listed apart in the source
# [6] = target: Bromodomain-containing protein 2 (Homo sapiens) (UniProt P25440); conditions: U2OS, dose 500.0 nM, time 12.0 hrs
# [7] = target: Bromodomain-containing protein 2 (Homo sapiens) (UniProt P25440); conditions: U2OS, dose 500.0 nM, time 20.0 sec
# [8] = target: T1, Bromodomain and extra-terminal motif (BET) (Homo sapiens); conditions: Flp-In-T-REx-293, dose 500.0 nM, time 10-240 min; remark: listed apart in the source
# [9] = target: Bromodomain-containing protein 3 (Homo sapiens) (UniProt Q15059); assay: Inhibition of BRD3 in human U2OS cells assessed as induction of assembly of GFP-tagged BRD3 constructs in to dense foci at 500 nM measured 12 hrs after drug washout by live cell imaging; type: cell-based
# How it was run: (§1)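 Flp-In T-REx U-2 OS cells were grown in DMEM with GlutaMAX and 10% heat-inactivated FBS plus penicillin-streptomycin at 37°C and 10% CO2. eGFP-tagged constructs were expressed from a tetracycline-inducible pcDNA5-FRT-TO vector. Nuclear and nucleolar localisation and foci were followed by live-cell imaging.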
# [10] = target: T1, Bromodomain and extra-terminal motif (BET) (Homo sapiens); conditions: Flp-In-T-REx-293, dose 500.0 nM, time 10-240 min; remark: listed apart in the source
# [11] = system: Bromodomain-containing protein 3 (Homo sapiens), Q15059 [UNDEFINED MUTATION]; assay: Inhibition of BRD3 mutant bromodomain in human U2OS cells assessed as accumulation of BRD3 mutant in nucleolus at 500 nM by live cell imaging; type: cell-based
# How it was run: as §1
# [12] = system: Bromodomain-containing protein 3 (Homo sapiens), Q15059 [UNDEFINED MUTATION]; assay: Inhibition of BRD3 mutant bromodomain in human U2OS cells assessed as accumulation of BRD3 mutant in to foci at 500 nM by live cell imaging; type: cell-based
# How it was run: as §1
# [13] = target: T1, Bromodomain and extra-terminal motif (BET) (Homo sapiens); conditions: Flp-In-T-REx-293, dose 500.0 nM, time 10-240 min; remark: listed apart in the source
# [14] = target: T1, Bromodomain and extra-terminal motif (BET) (Homo sapiens); conditions: Flp-In-T-REx-293, dose 500.0 nM, time 10-240 min; remark: listed apart in the source
# U2OS [15] = assay: Effect on localization of the nucleolar proteins (PARP1, POLR1E, and TCOF1) in human U2OS cells at 500 nM; type: functional, cell-based
# How it was run: as §1
# [16] = system: Bromodomain-containing protein 1 (Homo sapiens), O95696 [UNDEFINED MUTATION]; assay: Inhibition of BRD1 mutant bromodomain in human U2OS cells expressing BD1 mutant assessed as diffuse nuclear localization of BD1 mutant in asynchronously growing cells at 500 nM by live cell imaging; type: cell-based
# How it was run: as §1
# [17] = target: Bromodomain-containing protein 3 (Homo sapiens) (UniProt Q15059); assay: Inhibition of BRD3 in human U2OS cells assessed as increase in association with partner protein (TCOF1, UBTF, and RNAPI) at 500 nM; type: cell-based
# [18] = target: T1, Bromodomain and extra-terminal motif (BET) (Homo sapiens); conditions: Flp-In-T-REx-293, dose 500.0 nM
# [19] = target: T1, Bromodomain and extra-terminal motif (BET) (Homo sapiens); conditions: Flp-In-T-REx-293, dose 500.0 nM, time 10-240 min; remark: listed apart in the source
# [20] = target: T1, Bromodomain and extra-terminal motif (BET) (Homo sapiens); conditions: Flp-In-T-REx-293, dose 500.0 nM, time 1.0 hrs
# [21] = target: T1, Bromodomain and extra-terminal motif (BET) (Homo sapiens); conditions: Flp-In-T-REx-293, dose 500.0 nM; remark: listed apart in the source
# [22] = system: Bromodomain-containing protein 2 (Homo sapiens), P25440 [UNDEFINED MUTATION]; conditions: Flp-In-T-REx-293, dose 500.0 nM, time 24.0 hrs
# U2OS [23] = assay: Inhibition of BRD1:2 mutant bromodomain in human U2OS cells assessed as foci formation of BRD2 mutant in to foci at 500 nM by live cell imaging; type: cell-based
# How it was run: as §1
# [24] = target: T1, Bromodomain and extra-terminal motif (BET) (Homo sapiens); conditions: Flp-In-T-REx-293, dose 500.0 nM, time 10-240 min; remark: listed apart in the source
# [25] = target: Bromodomain-containing protein 3 (Homo sapiens) (UniProt Q15059); assay: Inhibition of BRD3 in human U2OS cells assessed as induction of assembly of GFP-tagged BRD3 constructs in to dense foci at 500 nM measured within 20 seconds by live cell imaging; type: cell-based; conditions: time 20.0 sec
# How it was run: as §1
# Bromodomain-containing protein 3 (Homo sapiens), sequence (Q15059 2-726 limits assumed): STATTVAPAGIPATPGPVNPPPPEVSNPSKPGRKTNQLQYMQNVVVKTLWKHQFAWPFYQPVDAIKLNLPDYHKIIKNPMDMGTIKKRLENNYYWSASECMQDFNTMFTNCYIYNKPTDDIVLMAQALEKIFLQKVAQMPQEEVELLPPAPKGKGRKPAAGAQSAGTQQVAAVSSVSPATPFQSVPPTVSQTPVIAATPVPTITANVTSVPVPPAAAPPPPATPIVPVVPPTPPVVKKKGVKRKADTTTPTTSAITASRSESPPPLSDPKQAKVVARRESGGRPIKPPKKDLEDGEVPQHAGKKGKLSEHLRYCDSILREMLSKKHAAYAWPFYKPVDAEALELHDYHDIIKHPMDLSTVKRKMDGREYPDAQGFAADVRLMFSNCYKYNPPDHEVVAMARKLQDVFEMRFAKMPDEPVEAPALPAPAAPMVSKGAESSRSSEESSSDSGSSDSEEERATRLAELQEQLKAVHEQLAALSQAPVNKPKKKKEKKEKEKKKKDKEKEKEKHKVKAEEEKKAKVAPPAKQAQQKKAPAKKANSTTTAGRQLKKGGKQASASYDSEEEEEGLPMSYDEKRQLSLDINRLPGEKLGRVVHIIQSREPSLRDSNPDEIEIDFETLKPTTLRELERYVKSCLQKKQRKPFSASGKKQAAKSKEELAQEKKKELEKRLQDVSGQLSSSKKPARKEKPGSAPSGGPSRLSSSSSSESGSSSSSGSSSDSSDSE
# Bromodomain-containing protein 2 (Homo sapiens), P25440 [UNDEFINED MUTATION], sequence (P25440 whole entry, looked up, change not shown): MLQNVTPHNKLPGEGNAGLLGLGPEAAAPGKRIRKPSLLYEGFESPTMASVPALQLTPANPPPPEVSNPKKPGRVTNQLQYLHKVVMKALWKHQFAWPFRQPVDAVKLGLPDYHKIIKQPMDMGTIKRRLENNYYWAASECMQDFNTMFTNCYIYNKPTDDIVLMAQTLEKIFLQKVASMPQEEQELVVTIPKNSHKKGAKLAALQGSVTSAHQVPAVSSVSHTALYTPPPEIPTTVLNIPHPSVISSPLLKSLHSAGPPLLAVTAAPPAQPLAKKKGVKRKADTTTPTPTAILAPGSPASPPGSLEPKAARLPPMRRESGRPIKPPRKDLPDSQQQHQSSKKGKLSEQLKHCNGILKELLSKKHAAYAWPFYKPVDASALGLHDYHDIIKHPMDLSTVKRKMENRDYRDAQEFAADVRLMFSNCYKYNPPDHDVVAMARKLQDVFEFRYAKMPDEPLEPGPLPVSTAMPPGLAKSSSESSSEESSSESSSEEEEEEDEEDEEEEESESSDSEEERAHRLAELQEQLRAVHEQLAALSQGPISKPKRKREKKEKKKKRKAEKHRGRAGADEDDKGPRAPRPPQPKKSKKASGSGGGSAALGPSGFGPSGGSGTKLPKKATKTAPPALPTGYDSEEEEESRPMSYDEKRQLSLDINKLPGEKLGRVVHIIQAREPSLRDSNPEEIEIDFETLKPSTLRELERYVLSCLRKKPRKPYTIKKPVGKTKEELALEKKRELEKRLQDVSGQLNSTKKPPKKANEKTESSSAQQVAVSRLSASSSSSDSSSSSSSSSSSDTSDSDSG
# Bromodomain-containing protein 2 (Homo sapiens), sequence (P25440 whole entry, looked up): as the sequence (P25440 whole entry, looked up, change not shown) above
# Bromodomain-containing protein 3 (Homo sapiens), Q15059 [UNDEFINED MUTATION], sequence (Q15059 whole entry, looked up, change not shown): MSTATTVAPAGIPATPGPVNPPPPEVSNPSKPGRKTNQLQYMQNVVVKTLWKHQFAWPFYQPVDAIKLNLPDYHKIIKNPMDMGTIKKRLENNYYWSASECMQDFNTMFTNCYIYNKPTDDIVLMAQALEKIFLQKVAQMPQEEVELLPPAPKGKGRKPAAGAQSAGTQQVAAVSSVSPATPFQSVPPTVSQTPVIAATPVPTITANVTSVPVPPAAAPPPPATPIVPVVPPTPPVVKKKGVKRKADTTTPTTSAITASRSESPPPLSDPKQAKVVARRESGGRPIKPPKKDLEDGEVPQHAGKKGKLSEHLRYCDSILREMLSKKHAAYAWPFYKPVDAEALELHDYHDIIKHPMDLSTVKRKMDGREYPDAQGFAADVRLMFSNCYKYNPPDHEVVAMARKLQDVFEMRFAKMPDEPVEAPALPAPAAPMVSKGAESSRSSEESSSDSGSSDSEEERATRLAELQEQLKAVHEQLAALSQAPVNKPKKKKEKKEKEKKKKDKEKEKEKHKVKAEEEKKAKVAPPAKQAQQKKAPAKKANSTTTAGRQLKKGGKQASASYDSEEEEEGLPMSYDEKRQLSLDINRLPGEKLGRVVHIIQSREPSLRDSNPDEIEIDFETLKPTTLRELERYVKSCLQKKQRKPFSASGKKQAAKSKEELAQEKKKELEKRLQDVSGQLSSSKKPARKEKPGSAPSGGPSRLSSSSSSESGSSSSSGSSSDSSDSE
# Bromodomain-containing protein 1 (Homo sapiens), O95696 [UNDEFINED MUTATION], sequence (O95696 whole entry, looked up, change not shown): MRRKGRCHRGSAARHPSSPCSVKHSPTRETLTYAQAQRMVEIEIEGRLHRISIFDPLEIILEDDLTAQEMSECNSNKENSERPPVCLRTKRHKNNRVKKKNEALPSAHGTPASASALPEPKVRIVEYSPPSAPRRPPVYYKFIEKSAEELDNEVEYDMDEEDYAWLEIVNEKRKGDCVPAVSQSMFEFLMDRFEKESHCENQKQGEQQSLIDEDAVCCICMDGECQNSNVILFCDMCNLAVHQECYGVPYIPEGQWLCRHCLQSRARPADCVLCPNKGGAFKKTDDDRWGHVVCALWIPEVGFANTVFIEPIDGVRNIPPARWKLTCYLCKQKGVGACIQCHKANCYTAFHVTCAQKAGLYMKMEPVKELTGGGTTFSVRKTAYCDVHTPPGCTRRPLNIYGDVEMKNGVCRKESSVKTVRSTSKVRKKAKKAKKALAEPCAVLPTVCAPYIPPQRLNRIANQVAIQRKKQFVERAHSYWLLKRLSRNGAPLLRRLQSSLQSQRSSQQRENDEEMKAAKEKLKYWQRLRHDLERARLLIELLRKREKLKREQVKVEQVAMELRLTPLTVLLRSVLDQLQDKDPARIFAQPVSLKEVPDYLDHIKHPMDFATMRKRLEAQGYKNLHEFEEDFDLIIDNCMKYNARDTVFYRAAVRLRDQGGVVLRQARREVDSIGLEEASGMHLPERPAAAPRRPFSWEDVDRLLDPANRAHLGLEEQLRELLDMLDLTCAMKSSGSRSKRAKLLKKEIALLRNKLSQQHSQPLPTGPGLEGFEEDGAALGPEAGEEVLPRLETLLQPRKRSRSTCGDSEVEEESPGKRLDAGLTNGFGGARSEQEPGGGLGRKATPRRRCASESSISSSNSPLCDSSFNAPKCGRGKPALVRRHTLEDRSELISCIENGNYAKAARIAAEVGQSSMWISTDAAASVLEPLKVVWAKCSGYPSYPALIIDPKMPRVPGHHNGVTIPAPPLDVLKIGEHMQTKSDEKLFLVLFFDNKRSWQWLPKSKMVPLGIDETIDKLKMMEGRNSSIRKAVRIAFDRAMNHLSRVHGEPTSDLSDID
# BRD4/BRD9 (Homo sapiens), sequence (Q9H8M2 whole entry, looked up, other chains not shown): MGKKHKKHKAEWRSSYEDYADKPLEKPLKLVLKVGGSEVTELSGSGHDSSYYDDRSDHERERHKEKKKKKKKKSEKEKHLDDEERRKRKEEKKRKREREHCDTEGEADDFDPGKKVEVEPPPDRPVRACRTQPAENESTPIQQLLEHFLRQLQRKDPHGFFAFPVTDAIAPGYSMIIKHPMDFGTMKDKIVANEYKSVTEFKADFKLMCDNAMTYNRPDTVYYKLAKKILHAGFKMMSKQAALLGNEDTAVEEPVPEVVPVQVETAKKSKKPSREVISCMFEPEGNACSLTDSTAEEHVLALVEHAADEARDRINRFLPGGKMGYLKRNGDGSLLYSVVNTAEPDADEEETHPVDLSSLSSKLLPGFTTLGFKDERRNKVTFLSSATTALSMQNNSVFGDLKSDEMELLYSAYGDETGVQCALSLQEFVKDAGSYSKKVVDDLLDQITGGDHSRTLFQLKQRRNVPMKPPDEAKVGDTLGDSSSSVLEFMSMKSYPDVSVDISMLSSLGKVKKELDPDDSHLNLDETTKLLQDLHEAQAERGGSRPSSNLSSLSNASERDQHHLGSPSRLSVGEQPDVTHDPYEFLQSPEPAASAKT
compound,measurement,setting,value
Cc1sc2c(c1C)C(c1ccc(Cl)cc1)=N[C@@H](CC(=O)OC(C)(C)C)c1nnc(C)n1-2,inhibition,[1],inactive
same,inhibition,[2],Active
same,inhibition,[3],Active
same,inhibition,BRD4/BRD9 (Homo sapiens),inactive
same,inhibition,[4],Active
same,log2FC,[5],> 2
same,inhibition,[6],Active
same,inhibition,[7],Active
same,inhibition,[8],Active
same,inhibition,[9],Active
same,inhibition,[10],Active
same,inhibition,[11],Active
same,inhibition,[12],Active
same,inhibition,[13],Active
same,log2FC,[14],> 2
same,Activity,U2OS [15],inactive
same,inhibition,[16],inactive
same,inhibition,[17],Active
same,inhibition,[18],Active
same,inhibition,[19],Active
same,inhibition,[20],Active
same,inhibition,[21],Active
same,inhibition,[22],inactive
same,inhibition,U2OS [23],inactive
same,log2FC,[24],2
same,inhibition,[25],Active

# — ChEMBL document CHEMBL5712084, “Interactome Rewiring Following Pharmacological Targeting of BET Bromodomains” (Mol Cell, 2019)
